Assay results published in PubChem BioAssay.
The source made the active and inactive calls.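 How the source made its calls, unless noted: active means visual image review flags a hit and inhibition of aggregation exceeds 20%; inconclusive means visual hit but inhibition at or below 20%; inactive means no hit on visual image review.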

Tests used:
[1] = inhibitors of TNFa-induced NFkB p65 translocation, primary screen, imaging, HUVEC, MLSMR starter and 10KST1 sets (AID 438;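 active means inhibition above 20% together with a positive visual image hit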;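 further: compound added about 3h40 before a 20 min TNFalpha stimulation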;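 on inhibition: signal is the nuclear over cytoplasmic p65 intensity ratio per well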); details: HUVEC TNFa-induced p65 nuclear translocation; cell count: measured here: nuclei count (cytotoxicity indicator), at 2.08 µM; inhibition: at 2 µM, stronger effect = higher value, 0% TNFa-plus-vehicle, 100% no-TNFa wells
[2] = reduction of polyQ htt aggregates in cells – imaging, exon1htt(103Q)mCFP cells, high-content imaging, primary screen (AID 483); details: exon1htt(103Q)mCFP cell line, aggregate imaging, at 2 µM; inhibition of aggregation: stronger effect = higher value; nuclei count: measured here: cell count, toxicity;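 further: compound exposure lasted 3 days before fixation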;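 on nuclei count: percent of the per-plate median nuclei count of sample wells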
[3] = endothelial E-selectin expression blockers – imaging, HUVEC, immunofluorescence, MLSMR starter and 10KST1 sets, primary screen (AID 487;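 active means visually confirmed hit in the image check and inhibition above 20%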;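 on inhibition: signal is fraction of cell area covered by stained E-selectin grains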;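 on nuclei count: 100% = median nuclei count of all wells on the same plate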); details: HUVEC TNFalpha-induced E-selectin immunofluorescence imaging, at 2 µM; inhibition: stronger effect = higher value; nuclei count: measured here: cell number, toxicity
[4] = target: Voltage-gated potassium channel subunit beta-2 (Rattus norvegicus) (UniProt P62483); test: inhibitors of rat Kvbeta2 reductase activity – biochemical, NADPH fluorescence, primary screen (AID 622;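 active means fluorescence slope higher than the sample average by over 3 SD, cut at about -0.22 in these data, passing the limit was not always enough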;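 further: slope of raw intensity against log time taken from 70 to 1610 s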); details: recombinant KvBeta, 4-cyanobenzaldehyde reduction, at 10 µM, stronger effect = higher value
Chain of Voltage-gated potassium channel subunit beta-2 (Rattus norvegicus) (P62483 whole entry, looked up): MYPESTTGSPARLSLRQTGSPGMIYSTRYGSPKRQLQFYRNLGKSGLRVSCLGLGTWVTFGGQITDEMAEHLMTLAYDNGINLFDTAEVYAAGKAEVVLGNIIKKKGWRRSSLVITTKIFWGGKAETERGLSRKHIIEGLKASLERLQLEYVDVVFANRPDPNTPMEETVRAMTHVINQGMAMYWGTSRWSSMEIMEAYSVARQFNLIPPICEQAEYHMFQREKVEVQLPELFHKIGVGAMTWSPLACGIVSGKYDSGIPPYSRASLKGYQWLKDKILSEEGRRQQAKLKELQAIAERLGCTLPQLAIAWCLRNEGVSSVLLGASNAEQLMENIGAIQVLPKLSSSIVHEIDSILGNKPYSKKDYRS

[5] = target: Voltage-gated potassium channel subunit beta-2 (Rattus norvegicus) (UniProt P62483); test: enhancers of rat Kvbeta2 NADPH turnover – biochemical, NADPH fluorescence, primary screen (AID 623;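 active means NADPH fluorescence slope more negative than the mean of all samples by about 3 SD, 99.7% confidence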;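 further: fluorescence intensity change per second fitted from 20 to 320 s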); details: Recombinant KvBeta, NADPH fluorescence decrease slope, 10 min; at 10 µM; stronger effect = lower value
[6] = target: Muscarinic acetylcholine receptor M4 (Homo sapiens) (UniProt P08173); test: M4-linked GIRK flux change, two-sided – cell-based, HEK293 M4/GIRK, thallium flux, BTC-AM, M4 allosteric agonist project, primary screen (AID 625;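 active means fluorescence slope after compound addition differing from the mean of all tested samples at 99.7% confidence, mostly higher but some lower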;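 further: thallium influx through GIRK channels coupled to M4 in HEK293 cells with BTC-AM dye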); details: at 10 µM, actives lie on both sides
Chain of Muscarinic acetylcholine receptor M4 (Homo sapiens) (P08173 whole entry, looked up): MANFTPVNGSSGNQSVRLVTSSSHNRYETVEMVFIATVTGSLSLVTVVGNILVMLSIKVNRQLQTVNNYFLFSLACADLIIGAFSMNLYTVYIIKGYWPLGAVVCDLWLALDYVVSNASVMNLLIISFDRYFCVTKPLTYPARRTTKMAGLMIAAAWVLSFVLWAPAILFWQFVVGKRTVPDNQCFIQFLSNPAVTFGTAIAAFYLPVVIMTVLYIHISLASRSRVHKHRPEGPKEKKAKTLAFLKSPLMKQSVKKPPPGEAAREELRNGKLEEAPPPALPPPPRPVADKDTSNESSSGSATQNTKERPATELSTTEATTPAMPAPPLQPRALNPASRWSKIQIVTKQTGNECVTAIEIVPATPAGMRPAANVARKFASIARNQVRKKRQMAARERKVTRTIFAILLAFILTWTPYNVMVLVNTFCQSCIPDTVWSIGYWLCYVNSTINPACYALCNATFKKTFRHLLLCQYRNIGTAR
Procedure, shortened: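 System: HEK293 cells with M4 receptor and GIRK channels | Incubation: Cells overnight at 37 °C, BTC-AM loading 1 h, reads 2 min total | Technique: Kinetic BTC-AM fluorescence sampled at 1 Hz, 10 s pre-addition baseline | Measure: Post-addition slope, 15–24 s, of baseline-normalized fluorescence | Control set: Carbachol positive, DMSO negative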

[7] = blockers of RIG-like receptor reporter activation – cell-based, Sendai virus stimulus, luciferase, 10K MLSCN set, TLR/RLR signaling modifier project, primary screen (AID 602276;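 active means inhibition at or above 50% at 10 µM; inactive means inhibition below 50%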;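 further: firefly luciferase from ISG56 promoter only with Renilla not read in this screen; 0% = Sendai virus plus DMSO and 100% = medium plus DMSO without virus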); details: HEK293 RL24 IRF3 luciferase reporter, at 10 µM, stronger effect = higher value
[8] = TLR3 IRF3 reporter activation blockers – cell-based, poly I:C stimulus, luciferase, 10K MLSCN set, primary screen (AID 602277;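 active means inhibition of the reporter signal at or above 50%; inactive means inhibition below 50%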); details: HEK293-TLR3 RL24 IRF3 luciferase reporter, at 10 µM, stronger effect = higher value

Row | Structure (SMILES) | cell count [1] | inhibition [1] | inhibition of aggregation [2] | nuclei count [2] [%] | inhibition [3] | nuclei count [3] [%] | fluorescence slope [4] | NADPH fluorescence slope [5] | fluorescence slope [6] | inhibition [7] | inhibition [8]
1 | O=C(O)CCCCCNc1nc(=S)[nH]c2ccccc12 | 494 | -7.5% (inactive) | 20% (inactive) | 102 | 9.6% (inactive) | 105 | -0.384 (inactive) | 2.9e-05 (inactive) | 0.0068 (inactive) | 11.5% (inactive) | 19.2% (inactive)
2 | CCCS(=O)(=O)N1CCC(C(=O)N2CCCC2)CC1 | 657 | -9.9% (inactive) | -6.5% (inactive) | 96.1 | -70.4% (inactive) | 107 | -0.611 (inactive) | -8.1e-06 (inactive) | 0.00435 (inactive) | 18.9% (inactive) | 8.55% (inactive)
3 | CCCCC(CC)Cn1c2nc3ccccc3nc2c2c(=N)oc(C)nc21 (centres undefined) | 624 | 15.7% (inactive) | 23.1% (inactive) | 64.9 | -5.3% (inactive) | 97.3 | -0.196 (inactive) | 4.4e-06 (inactive) | 0.00498 (inactive) | 16.1% (inactive) | 15.4% (inactive)
4 | O=C(CSc1nnc(Cc2ccccc2)n1C1CCCCC1)N1CCOCC1 | 367 | 7.2% (inactive) | 12.5% (inactive) | 104 | -264% (inactive) | 113 | -0.463 (inactive) | 5e-05 (inactive) | 0.00611 (inactive) | -13% (inactive) | -20.2% (inactive)
5 | CCCC(=O)N1CCN(c2ccc(NC(=O)c3ccc(Br)o3)cc2)CC1 | 232 | 0.6% (inactive) | 7.1% (inactive) | 58.2 | -64.1% (inactive) | 116 | -0.457 (inactive) | 6.7e-06 (inactive) | 0.00487 (inactive) | -9.3% (inactive) | -42.4% (inactive)
6 | CCOCCCNC(=O)C1CCC(=O)N1CCc1ccccc1 (centres undefined) | 237 | 2.7% (inactive) | 1.1% (inactive) | 92.5 | -20% (inactive) | 95.1 | -0.568 (inactive) | -6.9e-06 (inactive) | 0.00522 (inactive) | 5.67% (inactive) | 12.9% (inactive)
7 | COc1ccc(-c2cc3nc4n(c(=O)c3s2)CCC4)cc1 | 433 | 3% (inactive) | 4.8% (inactive) | 88.6 | -96.4% (inactive) | 139 | -0.467 (inactive) | -3.4e-05 (inactive) | 0.0055 (inactive) | 12.2% (inactive) | -34.7% (inactive)
8 | NC1=NC(c2ccc(Br)cc2)n2c(nc3ccccc32)N1 (centres undefined) | 779 | 4.8% (inactive) | -6.6% (inactive) | 105 | -44.9% (inactive) | 106 | -0.556 (inactive) | -1.5e-06 (inactive) | 0.00498 (inactive) | 17.6% (inactive) | 25% (inactive)
9 | CCC(=O)N1CCNC(=O)C1CC(=O)Nc1ccc(C)c(Cl)c1 (centres undefined) | 258 | 3.7% (inactive) | -13.9% (inactive) | 102 | -40.7% (inactive) | 88.8 | -0.56 (inactive) | 1.7e-05 (inactive) | 0.00516 (inactive) | -5.01% (inactive) | -2.47% (inactive)
10 | O=S(=O)(NCC1CCCO1)c1cccc(C(F)(F)F)c1 (centres undefined) | 611 | -4.8% (inactive) | -6.4% (inactive) | 100 | -51.8% (inactive) | 159 | -0.568 (inactive) | 4.6e-05 (inactive) | 0.00471 (inactive) | 1.55% (inactive) | 12.2% (inactive)
11 | N#CC1=C(SCc2ccccc2)NC(=O)C(C#N)C12CCCC2 (centres undefined) | 413 | 4% (inactive) | -2.9% (inactive) | 116 | -9.1% (inactive) | 86.6 | -0.426 (inactive) | 2e-05 (inactive) | 0.00517 (inactive) | 2.21% (inactive) | -12.9% (inactive)
12 | CCC1c2ccc(C)n2CCN1C(=O)Nc1ccccc1OC (centres undefined) | 551 | -15.9% (inactive) | 0.1% (inactive) | 112 | -63.1% (inactive) | 116 | -0.402 (inactive) | -6.4e-05 (inactive) | 0.00541 (inactive) | 3.56% (inactive) | 3.42% (inactive)
13 | COC(=O)C1=C(C)N(c2ccc(C(=O)OC)cc2)C(=O)C1 | 734 | 4% (inactive) | -26.4% (inactive) | 87.2 | 23.7% (inactive) | 105 | -0.567 (inactive) | -4e-05 (inactive) | 0.00678 (inactive) | 16.3% (inactive) | 6.55% (inactive)
14 | O=C(Nc1ccccc1C(=O)N1CCCCCC1)c1cccc(S(=O)(=O)N2CCOCC2)c1 | 492 | -6.5% (inactive) | -11.4% (inactive) | 74.5 | -60.5% (inactive) | 84.2 | -0.572 (inactive) | -2.1e-05 (inactive) | 0.00535 (inactive) | 3.13% (inactive) | 10.6% (inactive)
15 | COc1ccc(-c2cn3c(C)c(C(=O)Nc4cc(NC(C)=O)ccc4OC)sc3n2)cc1 | 693 | 7.3% (inactive) | -40.3% (inactive) | 59 | -116% (inactive) | 118 | -0.166 (inactive) | -6.9e-06 (inactive) | 0.00656 (inactive) | 42.7% (inactive) | 26.4% (inactive)
16 | O=C1CC(c2ccc(S(=O)(=O)N3CCN(c4ccccc4)CC3)cc2)CN1 (centres undefined) | 426 | 0.3% (inactive) | 7.2% (inactive) | 102 | 75.6% (active) | 44.2 | -0.289 (inactive) | -4.6e-05 (inactive) | 0.00584 (inactive) | 5.45% (inactive) | 14.5% (inactive)
17 | C=Cn1c(C(=O)O)cc(CC)c1-c1ccccc1 | 642 | -12.5% (inactive) | -22.8% (inactive) | 107 | -51.5% (inactive) | 112 | -0.55 (inactive) | -4.3e-05 (inactive) | 0.00458 (inactive) | 10.9% (inactive) | 9.07% (inactive)
18 | COc1ccc(NC(=O)N2CCC(O)(c3cccnc3)CC2)c(OC)c1 | 643 | -6.3% (inactive) | 13% (inactive) | 88.6 | -161% (inactive) | 145 | -0.558 (inactive) | -3.4e-05 (inactive) | 0.00818 (inactive) | 10.9% (inactive) | 12.7% (inactive)
19 | COc1cccc(OC)c1C(=O)n1nc(C)cc1C | 489 | -18.1% (inactive) | -12.3% (inactive) | 99.8 | -10.8% (inactive) | 95.6 | -0.591 (inactive) | -3.7e-05 (inactive) | 0.00413 (inactive) | 14.5% (inactive) | 4.66% (inactive)
20 | COc1ccc(C(=O)N2CCOCC2)cc1Br | 406 | -7.6% (inactive) | 5.4% (inactive) | 90.8 | -24.6% (inactive) | 108 | -0.49 (inactive) | 3.2e-05 (inactive) | 0.0055 (inactive) | -0.192% (inactive) | -3.39% (inactive)
21 | Cc1cc(C)n(CCCNC(=O)c2ccc3c(c2)NC(=O)CS3)n1 | 722 | -0.6% (inactive) | -34.8% (inactive) | 87.8 | 10.7% (inactive) | 106 | -0.416 (inactive) | -1.2e-05 (inactive) | 0.00708 (inactive) | 14.3% (inactive) | 28.3% (inactive)
22 | COc1cc(C2=NOC(C(=O)NCc3ccc(F)cc3)C2)cc(OC)c1OC (centres undefined) | 774 | 13.6% (inactive) | -195% (inactive) | 2.2 | -308% (inactive) | 103 | -0.462 (inactive) | 4.9e-05 (inactive) | 0.00672 (inactive) | 36.9% (inactive) | 85.8% (active)
23 | ON=C1/C(=N\O)CC2(C/C1=N/O)OCCO2 | 408 | 2.2% (inactive) | 22.4% (inactive) | 69.5 | 7.1% (inactive) | 89.7 | -0.532 (inactive) | -3.5e-05 (inactive) | 0.00423 (inactive) | 17% (inactive) | 4.87% (inactive)
24 | c1ccc(-n2nnnc2OCCOc2nnnn2-c2ccccc2)cc1 | 172 | -10.5% (inactive) | 11.5% (inactive) | 102 | -5.3% (inactive) | 83.1 | -0.562 (inactive) | -6.2e-05 (inactive) | 0.00376 (inactive) | 14.3% (inactive) | 23.8% (inactive)
25 | COc1ccc(NS(=O)(=O)c2c(C)[nH]c(=O)[nH]c2=O)c(OC)c1 | 409 | 3.8% (inactive) | 7.4% (inactive) | 103 | -40.5% (inactive) | 113 | -0.565 (inactive) | -2.6e-05 (inactive) | 0.00529 (inactive) | 7.23% (inactive) | 13.8% (inactive)
26 | CCS(=O)(=O)c1ccc(S(=O)(=O)CC)s1 | 412 | -5.5% (inactive) | 25.8% (inactive) | 61.1 | 10.5% (inactive) | 82.3 | -0.584 (inactive) | -4.4e-05 (inactive) | 0.00846 (inactive) | 6.99% (inactive) | 17.4% (inactive)
27 | Cc1ccc(C(=O)OCC(=O)c2ccc(Cl)s2)s1 | 654 | -24.7% (inactive) | 10.6% (inactive) | 86 | -13.1% (inactive) | 121 | -0.454 (inactive) | 0.000104 (inactive) | 0.00572 (inactive) | -26% (inactive) | -58% (inactive)
28 | CC(C)CCNC(=O)CCNS(=O)(=O)c1ccc(Cl)cc1 | 538 | -19.2% (inactive) | 1.9% (inactive) | 79.8 | -36.9% (inactive) | 91.3 | -0.566 (inactive) | -1.2e-05 (inactive) | 0.00577 (inactive) | 22.9% (inactive) | 25.9% (inactive)
29 | CCCN(CCC)c1nc2ccccc2n2c(C)nnc12 | 460 | 6.5% (inactive) | -1.5% (inactive) | 76.7 | -77.3% (inactive) | 102 | -0.461 (inactive) | -3.2e-05 (inactive) | 0.00414 (inactive) | 11.6% (inactive) | 11.3% (inactive)
